Measurements as given in ChEMBL document CHEMBL1157649, “Cytotoxic 2-benzylidene-6-(nitrobenzylidene)cyclohexanones which display substantially greater toxicity for neoplasms than non-malignant cells” (Bioorg Med Chem, 2010).
Active and inactive are the calls of the source. The calls are words filed in the database; no cut-off is given here.

Experiments:
[1] = test system: HSC-2; test: Induction of internucleosomal DNA fragmentation in human HSC2 cells after 6 hrs; assay type: functional, cell-based
How it was run: (§1)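 HL-60 and HSC-2 cells were incubated with compound for 6 h. Internucleosomal DNA fragmentation was then examined against a DNA molecular-weight marker.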

[2] = Cytotoxicity against human HPLF cells after 24 hrs; assay type: cell-based; conditions: for CC50: hplf, 24 h
How it was run: (§2)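 Cells (HGF gingival fibroblasts, HPC pulp cells, HPLF periodontal ligament fibroblasts, HSC-2 and HSC-4 squamous carcinoma, HL-60 promyelocytic leukemia) were exposed to graded concentrations for 24 h, up to a maximum of 400 μM. CC50 is the concentration reducing viable cell number by 50%, taken from dose–response curves. Values are from duplicate determinations differing by less than 5%.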

[3] = test system: HL-60; test: Cytotoxicity against human HL60 cells after 24 hrs; assay type: functional; conditions: HL-60, 24 h; how it was run: as §2
[4] = test system: HSC-2; test: Induction of apoptosis in human HSC2 cells assessed as caspase-3 activation; assay type: functional, cell-based
How it was run: (§3)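 HL-60 and HSC-2 cells were incubated with compound for 5 h, then caspase-3 activation was measured. The positive control was UV irradiation (6 J/m²/min for 1 min) followed by 3 h incubation. Bars show mean ± SD, n = 3.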

[5] = test system: HL-60; test: Selectivity index, ratio of CC50 for human normal cells to CC50 for human HL60 cells; assay type: functional
How it was run: (§4)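 The index is the average CC50 toward the three normal cell types (HGF, HPC, HPLF) divided by the CC50 toward the indicated malignant line.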

[6] = test system: HL-60; test: Induction of internucleosomal DNA fragmentation in human HL60 cells after 6 hrs; assay type: functional, cell-based; how it was run: as §1
[7] = Partition coefficient, log P of the compound; assay type: physicochemical; conditions: octanol/water
[8] = test system: HSC-4; test: Cytotoxicity against human HSC4 cells after 24 hrs; assay type: functional; conditions: HSC-4, 24 h; how it was run: as §2
[9] = test system: HSC-2; test: Selectivity index, ratio of CC50 for human normal cells to CC50 for human HSC2 cells; assay type: functional; how it was run: as §4
[10] = test system: HSC-2; test: Cytotoxicity against human HSC2 cells after 24 hrs; assay type: functional; conditions: HSC-2, 24 h; how it was run: as §2
[11] = test system: HL-60; test: Induction of apoptosis in human HL60 cells assessed as caspase-3 activation; assay type: functional, cell-based; how it was run: as §3
[12] = Cytotoxicity against human HGF cells after 24 hrs; assay type: cell-based; conditions: for CC50: hgf, 24 h; how it was run: as §2
[13] = test system: HSC-4; test: Selectivity index, ratio of CC50 for human normal cells to CC50 for human HSC4 cells; assay type: functional; how it was run: as §4
[14] = test system: Mus musculus; test: Toxicity in mouse assessed as induction of mortality at 30 to 300 mg/kg, ip; assay type: organism-based; parameters: dose 30-300 mg/kg, route intraperitoneal; conditions: in vivo
[15] = Cytotoxicity against human HPC cells after 24 hrs; assay type: cell-based; conditions: for CC50: hpc, 24 h; how it was run: as §2
[16] = test system: Mus musculus; test: Neurotoxicity in mouse assessed at 30 to 300 mg/kg, ip after 0.5 hrs; assay type: toxicity, organism-based; parameters: dose 30-300 mg/kg, route intraperitoneal; conditions: in vivo
How it was run: (§5)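 Mice received 30, 100 or 300 mg/kg intraperitoneally and were examined at 0.5 and 4 h for mortality and neurological deficit, following NINDS screening protocols. Results were recorded as the number of mice showing a deficit over the number treated per dose.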

[17] = test system: Mus musculus; test: Neurotoxicity in mouse assessed at 30 to 300 mg/kg, ip after 4 hrs; assay type: toxicity, organism-based; parameters: dose 30-300 mg/kg, route intraperitoneal; conditions: in vivo; how it was run: as §5
[18] = species: Mus musculus; test: Toxicity in mouse; assay type: organism-based; conditions: in vivo
How it was run: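 Neurotoxicity was recorded as the number of affected mice per number treated at each dose. Testing was run under National Institute of Neurological Disorders and Stroke screening protocols.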

| Structure (SMILES) | CC50 [2] [µM] | CC50 [3] [µM] | Selectivity Index [5] | logP [7] | CC50 [8] [µM] | Selectivity Index [9] | CC50 [10] [µM] | CC50 [12] [µM] | Selectivity Index [13] | Activity [14] | CC50 [15] [µM] | Activity [16] | Activity [17] | also measured |
| --- | --- | --- | --- | --- | --- | --- | --- | --- | --- | --- | --- | --- | --- | --- |
| O=C1/C(=C/c2ccc(Cl)cc2)CCC/C1=C\c1ccccc1[N+](=O)[O-] | > 400 | 7.6 | >53 | 5.38 | 6.1 | >108 | 3.7 | > 400 | >66 | Non-toxic | 400 |  |  | Activity [1]: inactive; Activity [4]: inactive; Activity [6]: Active; Activity [11]: Active |
| O=C1/C(=C/c2ccc(Cl)cc2)CCC/C1=C\c1ccc([N+](=O)[O-])cc1 |  | 4.1 | 71 | 5.6 | 2.7 | 193 | 1.5 |  | 107 | Non-toxic |  | Non-toxic | Non-toxic | CC50 at 24 h ([2]; HPLF cells): 332 µM; CC50 at 24 h ([12]; HGF cells): 191 µM; CC50 at 24 h ([15]; HPC cells): 345 µM |
| Cc1ccc(/C=C2\CCC/C(=C\c3cccc([N+](=O)[O-])c3)C2=O)cc1 | > 400 | 38 | >8.7 | 5.35 | 45 | >20 | 17 | > 400 | >7.4 | Non-toxic | 192 | Non-toxic | Non-toxic |  |
| COc1cc(/C=C2\CCC/C(=C\c3cccc([N+](=O)[O-])c3)C2=O)cc(OC)c1OC | > 400 | 59 | >6.4 | 4.53 | 92 | >5.2 | 73 | 336 | >4.1 | Non-toxic | > 400 | Non-toxic | Non-toxic |  |
| N[C@@H](Cc1ccc(N(CCCl)CCCl)cc1)C(=O)O |  |  |  |  |  |  |  |  |  |  |  |  |  | Activity [18]: 4 mg/kg |
| COc1cc(/C=C2\CCC/C(=C\c3ccccc3[N+](=O)[O-])C2=O)cc(OC)c1OC | 79 | 3 | 18 | 4.33 | 6.5 | 9 | 5.9 | 44 | 8.2 | Non-toxic | 35 | Non-toxic | Non-toxic |  |
| O=C1/C(=C/c2ccccc2)CCC/C1=C\c1ccccc1[N+](=O)[O-] | 26 | 3.7 | 12 | 4.7 | 3.2 | 12 | 3.8 | 93 | 14 | Non-toxic | 16 | Non-toxic | Non-toxic |  |
